Results reported in ChEMBL document CHEMBL2169858, “Design and synthesis of indomethacin analogues that inhibit P-glycoprotein and/or multidrug resistant protein without COX inhibitory activity” (J Med Chem, 2012).
Values joined by “and” are separate entries in the source; they are usually repeats but may differ in a detail not shown here. Equal entries are not always repeated.

Key:
[1] = biological target: ATP-dependent translocase ABCB1 (Homo sapiens, UniProt P08183); assay: Inhibition of human recombinant P-glycoprotein after 40 mins by Pgp-Glo assay
Sequence of ATP-dependent translocase ABCB1 (P08183 whole entry): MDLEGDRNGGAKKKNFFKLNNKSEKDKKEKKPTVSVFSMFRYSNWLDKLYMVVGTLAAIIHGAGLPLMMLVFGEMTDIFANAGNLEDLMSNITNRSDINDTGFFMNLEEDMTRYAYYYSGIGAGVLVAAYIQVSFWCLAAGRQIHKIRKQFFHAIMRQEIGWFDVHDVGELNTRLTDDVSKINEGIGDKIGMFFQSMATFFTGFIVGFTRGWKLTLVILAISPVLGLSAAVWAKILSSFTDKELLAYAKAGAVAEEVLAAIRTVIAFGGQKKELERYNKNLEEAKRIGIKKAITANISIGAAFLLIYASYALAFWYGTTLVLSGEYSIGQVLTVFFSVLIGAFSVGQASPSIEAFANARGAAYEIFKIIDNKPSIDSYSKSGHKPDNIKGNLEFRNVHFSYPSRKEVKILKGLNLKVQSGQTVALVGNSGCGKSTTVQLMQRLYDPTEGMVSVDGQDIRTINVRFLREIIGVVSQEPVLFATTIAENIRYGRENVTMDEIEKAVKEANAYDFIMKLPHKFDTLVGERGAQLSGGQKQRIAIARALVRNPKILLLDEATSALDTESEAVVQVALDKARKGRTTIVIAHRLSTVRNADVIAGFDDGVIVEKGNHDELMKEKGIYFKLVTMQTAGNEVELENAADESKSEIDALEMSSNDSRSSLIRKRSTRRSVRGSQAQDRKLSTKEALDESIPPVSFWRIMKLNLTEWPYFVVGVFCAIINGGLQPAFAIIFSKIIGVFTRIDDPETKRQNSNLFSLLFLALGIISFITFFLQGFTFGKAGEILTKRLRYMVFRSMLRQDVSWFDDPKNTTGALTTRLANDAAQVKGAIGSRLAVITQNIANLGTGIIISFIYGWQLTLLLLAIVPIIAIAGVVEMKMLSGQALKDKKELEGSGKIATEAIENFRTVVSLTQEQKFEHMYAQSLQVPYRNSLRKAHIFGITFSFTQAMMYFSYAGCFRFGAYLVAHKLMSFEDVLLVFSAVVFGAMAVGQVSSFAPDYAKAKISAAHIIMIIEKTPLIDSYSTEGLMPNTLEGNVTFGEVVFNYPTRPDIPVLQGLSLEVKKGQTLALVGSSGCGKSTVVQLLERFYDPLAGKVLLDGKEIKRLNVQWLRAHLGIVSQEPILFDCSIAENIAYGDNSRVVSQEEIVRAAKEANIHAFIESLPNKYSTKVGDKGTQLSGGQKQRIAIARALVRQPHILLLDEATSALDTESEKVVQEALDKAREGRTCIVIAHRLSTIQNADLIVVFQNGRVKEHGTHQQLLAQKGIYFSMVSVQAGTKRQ
How it was run: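 Recombinant human P-gp membranes were incubated with test compound (dilution series, 0.781–200 μM) and 5 mM MgATP at 37 °C for 40 min. ATP detection buffer was added and luminescence developed at room temperature for 20 min. IC50 was fitted to concentration–luminescence data by nonlinear least squares.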

[2] = biological target: T1, Prostaglandin G/H synthase 1 (Ovis aries, UniProt P05979); assay: Inhibition of ovine COX1 by colorimetric assay
T1 sequence (P05979 whole entry): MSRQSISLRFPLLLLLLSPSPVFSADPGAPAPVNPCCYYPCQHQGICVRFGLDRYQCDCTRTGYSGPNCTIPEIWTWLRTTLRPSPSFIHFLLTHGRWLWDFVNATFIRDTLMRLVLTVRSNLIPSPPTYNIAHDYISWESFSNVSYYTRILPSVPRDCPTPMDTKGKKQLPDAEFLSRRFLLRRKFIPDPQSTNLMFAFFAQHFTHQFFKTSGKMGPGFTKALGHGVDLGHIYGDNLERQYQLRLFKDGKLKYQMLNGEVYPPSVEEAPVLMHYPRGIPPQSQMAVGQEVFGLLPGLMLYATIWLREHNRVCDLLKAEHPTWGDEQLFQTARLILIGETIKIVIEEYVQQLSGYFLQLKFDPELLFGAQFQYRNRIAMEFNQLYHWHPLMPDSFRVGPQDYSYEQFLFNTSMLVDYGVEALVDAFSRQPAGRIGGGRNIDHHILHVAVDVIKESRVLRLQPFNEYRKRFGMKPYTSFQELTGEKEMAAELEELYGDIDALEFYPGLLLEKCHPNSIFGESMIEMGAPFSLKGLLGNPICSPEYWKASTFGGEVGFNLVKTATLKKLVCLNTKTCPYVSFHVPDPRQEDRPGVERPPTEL
How it was run: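 Colorimetric ovine COX inhibitor screening kit, run per the supplier's protocol. Each experiment was done at least four times and reported as mean ± SEM.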

[3] = biological target: Multidrug resistance-associated protein 1 (Homo sapiens, UniProt P33527); assay: Inhibition of human MRP1 in human T98G cells assessed as potentiation of doxorubicin induced cytotoxicity at 50 uM pre-incubated for 2 hrs before doxorubicin addition and measured 4 days after doxorubicin exposure by MTT assay relative to untreated control; assay type: cell-based; settings: 96 h
Sequence of Multidrug resistance-associated protein 1 (P33527 whole entry): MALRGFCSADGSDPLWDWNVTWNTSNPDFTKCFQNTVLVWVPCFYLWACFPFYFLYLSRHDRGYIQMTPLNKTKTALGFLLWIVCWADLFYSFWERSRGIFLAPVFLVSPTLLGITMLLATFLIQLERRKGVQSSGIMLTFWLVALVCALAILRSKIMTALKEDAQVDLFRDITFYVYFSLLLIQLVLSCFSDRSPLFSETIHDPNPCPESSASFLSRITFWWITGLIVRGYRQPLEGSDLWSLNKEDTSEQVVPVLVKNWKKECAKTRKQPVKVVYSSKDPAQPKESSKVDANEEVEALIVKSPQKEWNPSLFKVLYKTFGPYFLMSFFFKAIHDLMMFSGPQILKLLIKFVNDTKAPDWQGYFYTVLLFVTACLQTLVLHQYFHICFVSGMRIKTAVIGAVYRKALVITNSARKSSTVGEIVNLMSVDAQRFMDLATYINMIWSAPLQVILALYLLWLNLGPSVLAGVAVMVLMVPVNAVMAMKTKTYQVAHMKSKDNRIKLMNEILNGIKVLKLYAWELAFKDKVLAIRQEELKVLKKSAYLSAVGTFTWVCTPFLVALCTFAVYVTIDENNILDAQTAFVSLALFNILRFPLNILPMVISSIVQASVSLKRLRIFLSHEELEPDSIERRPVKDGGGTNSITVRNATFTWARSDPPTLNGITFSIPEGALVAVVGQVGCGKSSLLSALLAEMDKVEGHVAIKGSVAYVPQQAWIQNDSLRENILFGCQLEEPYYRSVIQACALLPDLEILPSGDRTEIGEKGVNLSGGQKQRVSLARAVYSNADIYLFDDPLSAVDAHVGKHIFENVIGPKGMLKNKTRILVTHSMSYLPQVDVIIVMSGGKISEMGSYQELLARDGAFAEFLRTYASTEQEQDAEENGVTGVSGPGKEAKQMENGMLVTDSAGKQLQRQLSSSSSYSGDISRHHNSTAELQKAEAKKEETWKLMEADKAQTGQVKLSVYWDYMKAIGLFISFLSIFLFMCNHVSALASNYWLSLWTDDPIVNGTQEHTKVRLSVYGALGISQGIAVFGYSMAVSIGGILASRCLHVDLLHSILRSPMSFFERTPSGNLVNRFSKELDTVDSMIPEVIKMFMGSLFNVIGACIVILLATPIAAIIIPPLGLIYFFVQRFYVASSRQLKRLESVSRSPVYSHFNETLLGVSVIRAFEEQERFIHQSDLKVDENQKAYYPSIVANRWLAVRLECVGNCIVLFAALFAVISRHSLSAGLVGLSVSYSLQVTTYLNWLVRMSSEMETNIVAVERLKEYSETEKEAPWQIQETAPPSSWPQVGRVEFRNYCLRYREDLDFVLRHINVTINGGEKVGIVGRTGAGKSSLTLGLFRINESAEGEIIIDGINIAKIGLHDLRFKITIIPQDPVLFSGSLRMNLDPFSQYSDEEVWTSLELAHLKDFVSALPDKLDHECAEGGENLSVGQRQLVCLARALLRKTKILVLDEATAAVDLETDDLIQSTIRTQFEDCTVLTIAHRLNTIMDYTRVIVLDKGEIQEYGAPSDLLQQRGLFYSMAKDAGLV

T98G = assay: Cytotoxicity against human T98G cells assessed as inhibition of cell growth at 1 uM by MTT assay; assay type: functional; settings: read-out: GI

Row | Structure (SMILES) | IC50 [1] | IC50 [2] [µM] | inhibition (INH) [3] | inhibition of growth at 1 µM (T98G) [%]
1 | Cc1c(CC(=O)O)c2ccccc2n1C(=O)c1ccc(Cl)cc1 | 20 µM | 0.01 |  | 
2 | CCc1c(CC(=O)O)c2ccccc2n1C(=O)c1ccc(Cl)cc1 | 20 µM | > 400 | Active | 
3 | O=C(O)Cc1c(-c2ccccc2)n(C(=O)c2ccc(Cl)cc2)c2ccccc12 | 18 µM | > 400 | Active | 
4 | COc1cccc2c(CC(=O)O)c(C)n(C(=O)c3ccc(Cl)cc3)c12 | 15 µM | > 400 | Active | 
5 | COc1ccc2c(CC(=O)O)c(C)n(C(=O)c3ccc(Cl)cc3)c2c1 | 9.8 µM | > 200 |  | 
6 | CCc1cccc2c(CC(=O)O)cn(C(=O)c3ccc(Cl)cc3)c12 | 17 µM | > 400 | Not Active | 
7 | COc1cccc2c1C(=O)c1c(O)c3c(c(O)c1C2=O)C[C@@](O)(C(=O)CO)C[C@@H]3O[C@H]1C[C@H](N)[C@H](O)[C@H](C)O1 [DOXORUBICIN] |  |  |  | 40
8 | COc1ccc2c(c1)c(CC(=O)O)c(C)n2C(=O)c1ccc(Cl)cc1 [INDOMETHACIN] | 32 µM and 28 µM |  |  | 
